Consider two compounds from ChEMBL document CHEMBL5126600, “Discovery of the First-in-Class G9a/GLP Covalent Inhibitors” (J Med Chem, 2022).

The target of test [1] is T1, Histone-lysine N-methyltransferase EHMT2 (Homo sapiens, UniProt Q96KQ7).
T1 sequence (Q96KQ7 whole entry): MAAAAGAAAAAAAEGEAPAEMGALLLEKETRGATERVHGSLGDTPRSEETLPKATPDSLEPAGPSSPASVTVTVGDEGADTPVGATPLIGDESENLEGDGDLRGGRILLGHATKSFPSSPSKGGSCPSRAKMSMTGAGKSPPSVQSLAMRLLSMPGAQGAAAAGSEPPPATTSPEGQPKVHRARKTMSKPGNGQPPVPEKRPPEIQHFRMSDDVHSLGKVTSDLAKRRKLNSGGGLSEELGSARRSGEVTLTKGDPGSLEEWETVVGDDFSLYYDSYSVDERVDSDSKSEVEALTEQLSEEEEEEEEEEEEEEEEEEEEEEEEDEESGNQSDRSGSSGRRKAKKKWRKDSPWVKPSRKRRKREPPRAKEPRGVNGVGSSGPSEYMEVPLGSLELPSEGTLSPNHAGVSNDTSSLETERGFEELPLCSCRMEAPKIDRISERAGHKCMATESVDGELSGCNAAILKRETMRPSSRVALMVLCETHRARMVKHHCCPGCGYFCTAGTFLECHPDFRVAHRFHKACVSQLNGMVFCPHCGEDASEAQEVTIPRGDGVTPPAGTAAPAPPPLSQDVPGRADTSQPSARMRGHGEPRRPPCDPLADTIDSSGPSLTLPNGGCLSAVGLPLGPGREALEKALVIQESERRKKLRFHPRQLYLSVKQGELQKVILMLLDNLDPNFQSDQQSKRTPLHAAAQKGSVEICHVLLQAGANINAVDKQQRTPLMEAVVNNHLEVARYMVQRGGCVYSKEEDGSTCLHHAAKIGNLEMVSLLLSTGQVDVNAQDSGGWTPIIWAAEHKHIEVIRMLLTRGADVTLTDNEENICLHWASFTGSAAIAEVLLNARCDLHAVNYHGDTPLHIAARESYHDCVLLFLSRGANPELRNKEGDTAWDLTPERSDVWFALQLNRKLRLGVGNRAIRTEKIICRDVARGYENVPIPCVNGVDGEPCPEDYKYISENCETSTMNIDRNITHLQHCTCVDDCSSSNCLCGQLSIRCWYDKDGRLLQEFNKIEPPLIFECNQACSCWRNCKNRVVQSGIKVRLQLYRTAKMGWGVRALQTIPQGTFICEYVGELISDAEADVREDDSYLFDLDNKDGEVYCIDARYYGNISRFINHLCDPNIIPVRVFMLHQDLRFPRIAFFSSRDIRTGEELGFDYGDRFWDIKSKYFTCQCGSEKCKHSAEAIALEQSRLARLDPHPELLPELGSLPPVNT
The test is described as follows: Inhibition of human G9a (913 to 1193 residues) using H3 peptide substrate preincubated for 5 mins followed by SAM addition measured after 10 mins by SAHH-coupled biochemical assay.

Test [2] addresses T1, Histone-lysine N-methyltransferase EHMT2. As to the kind of experiment: Binding affinity to human G9a (913 to 1193 residues) assessed as dissociation constant measured after 1 hr by isothermal titration calorimetry method. Summed up: (§1)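 ITC at 25 °C in 50 mM Tris-HCl pH 7.5, 150 mM NaCl, 1% DMSO; 500 μM compound in syringe titrated into 50 μM G9a or GLP catalytic domain in cell (initial 0.4 μL injection then 13 injections), stirring 750 rpm; run time about 50 min; single binding site fit; mean ± SD of two independent measurements.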

In test [3] the target is T2, Histone-lysine N-methyltransferase EHMT1 (Homo sapiens, UniProt Q9H9B1).
T2 sequence (Q9H9B1 whole entry): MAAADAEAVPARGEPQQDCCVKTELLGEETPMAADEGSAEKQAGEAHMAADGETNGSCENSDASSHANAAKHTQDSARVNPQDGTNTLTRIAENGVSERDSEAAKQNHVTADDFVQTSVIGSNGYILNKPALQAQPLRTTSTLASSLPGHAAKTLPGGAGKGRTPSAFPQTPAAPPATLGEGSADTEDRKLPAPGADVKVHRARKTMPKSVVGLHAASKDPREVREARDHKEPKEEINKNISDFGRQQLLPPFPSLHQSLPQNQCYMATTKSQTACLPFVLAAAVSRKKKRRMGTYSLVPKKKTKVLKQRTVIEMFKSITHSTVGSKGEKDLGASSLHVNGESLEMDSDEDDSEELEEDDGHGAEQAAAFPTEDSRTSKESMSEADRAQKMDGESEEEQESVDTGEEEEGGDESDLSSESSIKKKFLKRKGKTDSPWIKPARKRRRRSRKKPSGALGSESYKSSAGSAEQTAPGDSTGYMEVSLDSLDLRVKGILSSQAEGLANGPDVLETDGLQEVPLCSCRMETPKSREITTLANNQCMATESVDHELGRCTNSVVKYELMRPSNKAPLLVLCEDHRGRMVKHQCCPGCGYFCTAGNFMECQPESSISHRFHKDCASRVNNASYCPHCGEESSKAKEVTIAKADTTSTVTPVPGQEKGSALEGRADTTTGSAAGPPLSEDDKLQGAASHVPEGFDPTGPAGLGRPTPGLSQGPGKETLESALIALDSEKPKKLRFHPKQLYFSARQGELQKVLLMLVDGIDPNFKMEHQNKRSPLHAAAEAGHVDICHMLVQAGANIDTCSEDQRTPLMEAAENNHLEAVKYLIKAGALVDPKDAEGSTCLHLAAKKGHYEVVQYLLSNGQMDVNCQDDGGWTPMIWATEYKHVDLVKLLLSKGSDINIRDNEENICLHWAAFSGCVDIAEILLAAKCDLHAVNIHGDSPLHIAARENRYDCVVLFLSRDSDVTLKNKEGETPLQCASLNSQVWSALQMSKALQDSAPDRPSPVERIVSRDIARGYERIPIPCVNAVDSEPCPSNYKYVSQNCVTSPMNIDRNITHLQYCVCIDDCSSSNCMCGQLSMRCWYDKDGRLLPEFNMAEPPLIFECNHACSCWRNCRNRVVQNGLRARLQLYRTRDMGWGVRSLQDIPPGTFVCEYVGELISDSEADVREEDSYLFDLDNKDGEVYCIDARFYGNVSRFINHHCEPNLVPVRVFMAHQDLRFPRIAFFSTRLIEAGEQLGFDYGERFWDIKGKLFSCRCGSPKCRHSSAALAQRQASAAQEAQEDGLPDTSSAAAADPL
The test is described as follows: Inhibition of human GLP (982 to 1266 residues) using H3 peptide substrate preincubated for 5 mins followed by SAM addition measured after 10 mins by SAHH-coupled biochemical assay.

Test [4] concerns the target T2, Histone-lysine N-methyltransferase EHMT1. As to the kind of experiment: Binding affinity to human GLP (982 to 1266 residues) assessed as dissociation constant measured after 1 hr by isothermal titration calorimetry method. The procedure, abridged:
as §1

Test [5] addresses T3, Histone-lysine N-methyltransferase EHMT2 (Homo sapiens) (UniProt Q96KQ7).
T3 sequence (whole entry): T1 sequence (Q96KQ7 whole entry)
The test is described as follows: Inhibition of human G9a (913 to 1193 residues) assessed as covalent modification by measuring G9a adduct formation at 50 uM incubated for 1 hr by mass spectrometry relative to control. The procedure, abridged: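 Purified G9a or GLP catalytic domain (5 μM) in 50 mM Tris-HCl pH 7.5, 150 mM NaCl incubated with 50 μM compound or DMSO at room temperature (1 h, or 30 and 60 min in time course); intact mass by ESI LC/MS-TOF; adduct % = adduct/(protein + adduct) × 100.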

As for `CCC(=O)Nc1cc(NC2CCN(C(C)C)CC2)c2cc(OC)c(OCCCN3CCCC3)cc2n1`, the half-inhibitory concentration (IC50) in test [1] was 211 nM; in test [3] it was 151 nM. The results for the Kd in test [2] and in test [4] were 48 nM and 16 nM, respectively.
For `C=CC(=O)Nc1nc(NC2CCN(C(C)C)CC2)c2cc(OC)c(OCCCN3CCCC3)cc2n1`, the inhibition in test [5] is 40%.
